High-throughput results: PubChem BioAssay, Johns Hopkins Ion Channel Center
KCNK9 block = KCNK9 potassium channel inhibitors, primary screen, HEK293 cells, thallium flux. Potassium channel subfamily K member 9 (Homo sapiens), Q9NPC2. FluxOR thallium flux fluorescence; hits give low values. B-score at 10 µM. 310,000 tested, 1.2% active;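 active = ratio B-score over 3 SD below the library mean, with starting fluorescence within 5 SD of its mean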;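 also: negative B-score means less thallium flux so channel inhibition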
KCNK3 inh = human KCNK3 channel inhibitors, primary screen, CHO cells, FluxOR thallium flux, B-score | B-score at 10 µM | 340,000 tested, 0.84% active | FluxOR fluorescence; hits give low values | AID 602410, 2012;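 active = B-score under library mean minus 4 SD, starting fluorescence ratio at most library mean plus 5 SD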;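 also: more negative B-score means stronger inhibition of thallium flux through KCNK3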
Target sequence (O14649 whole entry, looked up): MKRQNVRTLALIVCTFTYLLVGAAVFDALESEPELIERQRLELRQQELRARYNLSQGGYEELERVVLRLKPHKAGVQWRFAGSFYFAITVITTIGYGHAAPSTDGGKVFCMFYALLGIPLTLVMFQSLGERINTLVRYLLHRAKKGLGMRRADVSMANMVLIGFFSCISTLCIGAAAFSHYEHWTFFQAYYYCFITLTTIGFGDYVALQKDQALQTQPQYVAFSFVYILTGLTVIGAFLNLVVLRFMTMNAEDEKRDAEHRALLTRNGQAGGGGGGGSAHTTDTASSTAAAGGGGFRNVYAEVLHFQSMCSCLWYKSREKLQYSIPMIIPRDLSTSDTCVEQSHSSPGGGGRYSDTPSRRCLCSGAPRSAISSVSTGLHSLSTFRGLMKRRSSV
Kir21 inh = inhibitors of mouse Kir2.1 inward-rectifier potassium channel. Inward rectifier potassium channel 2 (Mus musculus), P35561. HEK293-Kir2.1, FluxOR thallium flux fluorescence; hits give low values. B-score at 10 µM. 310,000 tested, 0.85% active. AID 1672, 2009;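 active = fluorescence ratio B-score at or below minus 3 SD of library scores, with starting-brightness B-score within 2 SD, cut at about -4.2 in these data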;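 also: channel flux triggered by added potassium and thallium sulfate stimulus; B-score of peak minus minimum fluorescence over baseline after thallium stimulus; more negative B-score means stronger Kir2.1 block with less thallium influx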
KCNQ1 pot = potentiators or activators of KCNQ1 channel, primary screen, cell-based, thallium flux, high-throughput | CHO-K1 KCNQ1, thallium flux FluxOR fluorescence; hits give high values | B-score at 10 µM | 310,000 tested, 0.35% active | AID 2648, 2010;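 active = fluorescence ratio B-score, a plate-corrected score, at least three library SD, with initial intensity B-score within 5 SD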
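Medium – assay buffer, equal DMSO in all wells · Material – CHO-K1 cell line with stable KCNQ1 potassium channel expression · Signal – kinetic FluxOR thallium fluorescence, 10-s 1-Hz baseline, 110-s post-stimulus read · Compound – single concentration per compound, DMSO matched to controls · Schedule – 37 °C overnight plating, 90-min dark dye load, 20-min compound pretreatment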
hERG rescue = hERG rescue from dofetilide block, primary screen, cell-based, CHO-hERG, FluxOR thallium flux, dofetilide IC70. dofetilide IC70 present. Voltage-gated inwardly rectifying potassium channel KCNH2 (Homo sapiens), Q12809. 310,000 tested, 0.51% active. activation (rescue from dofetilide block), less the hit threshold, % at 10 µM;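 active = activation above the mean of controls blocked by dofetilide plus 5 SD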;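 also: thallium influx through hERG after potassium depolarization seen as dye fluorescence rise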
KCNQ1 block = inhibitors of human KCNQ1 channel, primary screen, cell-based, thallium flux, high-throughput; B-score at 10 µM; Potassium voltage-gated channel subfamily KQT member 1 (Homo sapiens), P51787; CHO-K1 KCNQ1, FluxOR thallium flux fluorescence; hits give high values; AID 2642, 2010; 310,000 tested, 1.3% active;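 active = compounds whose thallium flux B-score, printed positive for inhibition, exceeds three library SD while starting fluorescence stays within three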;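 also: channel opened by potassium depolarization with thallium stimulus after 20 min compound exposure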
KCNK9 inh conf = KCNK9 potassium channel inhibitors, confirmation, HEK293 cells, thallium flux, duplicate; shares compounds with KCNK9 block; FluxOR thallium flux fluorescence; inhibition, % at 10 µM; 4,900 tested, 43% active;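 active = thallium signal inhibited by more than 5 SD of the compound-free buffer control wells, on both duplicate plates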
Kir2-1 spec = mouse Kir2.1 channel inhibition, confirmation, selectivity assay for KCNK9 modulator project, cell-based, HEK293, thallium flux | shares compounds with KCNK9 block | Kir2.1 cells, FluxOR thallium flux fluorescence | inhibition, % at 10 µM | 4,900 tested, 4% active | AID 492993, 2010;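 active = thallium signal drop more than 5 SD beyond the mean of the no-compound control wells, seen in both duplicate plates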;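 also: signal is fluorescence rise after thallium addition divided by baseline fluorescence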
KCNK9 uninduced = thallium flux in non-induced HEK293 cells, confirmation, counter-screen for KCNK9 inhibitor project, cell-based, second counter screen, non-induced KCNK9-HEK293 | shares compounds with KCNK9 block | FluxOR thallium flux | inhibition, % at 10 µM | 4,900 tested, 40% active | AID 492997, 2010;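 active = thallium signal drop beyond 5 SD of the untreated control mean, on both duplicate plates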
Hits are given with their value; . = inactive; / = not tested or not shown. Compounds with a hit are over-represented: about 3.7% of the library has one in this group of screens.

SMILES	KCNK9 block	KCNK3 inh	Kir21 inh	KCNQ1 pot	hERG rescue	KCNQ1 block	KCNK9 inh conf	Kir2-1 spec	KCNK9 uninduced
O=C(NCCC(=O)N1CCN(S(=O)(=O)c2ccccc2F)CC1)Nc1ccccc1	/	.	/	/	/	/	/	/	/
Cc1ccc(NC(=S)N/N=C2/CCCCc3ccccc32)cc1	.	.	.	8	.	.	.	.	.
Cc1[nH]c2ccccc2c1C(=O)CSC(=S)N1CCOCC1	.	.	.	.	.	.	/	/	/
O=C(c1ccccc1)c1cc([N+](=O)[O-])ccc1N1CCOCC1	.	.	.	.	.	.	/	/	/
Cc1ccc(C)c(NC(=O)c2oc(=O)c3ccccc3c2-c2ccccc2)c1	-15	.	.	.	.	.	64%	.	44%
O=C(Nc1nc(-c2ccccc2)cs1)NC1CCCCC1	.	.	.	.	.	.	/	/	/
CC(C)c1ccc(C(=O)OCC(=O)NC2CCCC2)cc1	.	.	.	.	.	.	/	/	/
CCc1ccc(CN(C)CC(=O)Nc2ccc3c(c2)CCC3)cc1	.	.	.	.	.	.	.	.	.
CC(C)(C)c1nc(SCC(=O)N2CCCC2)c2ccccc2n1	.	.	.	.	.	.	/	/	/
COc1ccc(C(=O)CSc2nc(N)nc(SC)c2C#N)cc1	.	.	.	.	.	.	/	/	/
Cc1nn(Cc2ccc(C(=O)NN)o2)c(C)c1Cl	.	.	.	.	.	.	/	/	/
Cc1ccc(/C=C2/SC(=S)N(C3CCCCC3)C2=O)o1	.	.	.	.	.	.	.	.	.
O=C(Sc1ccc(Cl)cc1)c1cccc(Cn2cc(C(F)(F)F)ccc2=O)c1	-14	.	.	.	.	.	34%	.	34%
O=C(Cc1cccs1)NNC(=O)C12CC3CC(CC(C3)C1)C2	.	.	.	.	.	.	/	/	/
NC(=O)SCC(=O)Nc1cccc(Cl)c1	-10	.	.	.	.	.	58%	.	36%
CC1CCC2C(=O)N(c3cccc(C(=O)Nc4ccccc4Cl)c3)C(=O)C2C1 (centres undefined)	.	.	.	.	.	.	/	/	/
COCc1ccc(C(=O)N2CCCC(Nc3ccc4c(c3)OCCO4)C2)o1 (centres undefined)	.	.	.	.	.	.	.	.	.
Cc1ccc(C(=O)NCCc2cccc(Cl)c2)cc1[N+](=O)[O-]	.	.	.	.	.	.	.	.	.
O=C(Nc1cccn(Cc2c(Cl)cccc2Cl)c1=O)c1c(Cl)cccc1Cl	-10	.	.	.	.	.	54%	.	.
COc1cc(OCc2ccccc2)c(C(=O)/C=C/c2ccc3c(c2)OCO3)c(OC)c1OC	-8.9	.	.	.	.	.	.	.	35%
CC(SC1=Nc2ccccc2C2CC=NN12)C(=O)NC1(C#N)CCCCC1 (centres undefined)	-10.1	.	-4.59	.	.	.	46.5%	.	42.5%
Cc1cccc(Nc2nc(-c3ccc4c(c3)OCCO4)cs2)c1	.	.	.	.	.	.	.	.	.
CN(C)NC(=S)NC(=O)C12CC3CC(CC(C3)C1)C2	.	.	.	.	.	.	/	/	/
Cc1cc(C(=O)CCC(=O)NCC(=O)Nc2c(C)cccc2C)c(C)s1	/	.	/	/	/	/	/	/	/
COc1ccc(C2=NN(C(=O)c3cccc([N+](=O)[O-])c3)C(c3cccc([N+](=O)[O-])c3)C2)cc1 (centres undefined)	-13	.	.	.	.	.	64%	.	35%
SMILES	KCNK9 block	KCNK3 inh	Kir21 inh	KCNQ1 pot	hERG rescue	KCNQ1 block	KCNK9 inh conf	Kir2-1 spec	KCNK9 uninduced
CC(Oc1cc2oc(=O)c3c(c2cc1Cl)CCC3)C(=O)NCc1ccccn1 (centres undefined)	.	.	.	.	.	.	/	/	/
O=C(NCc1ccco1)c1cc(NS(=O)(=O)c2cccc([N+](=O)[O-])c2)ccc1O	.	.	.	.	.	.	.	.	.
Oc1ccc(N=Nc2n[nH]c(-c3ccccc3)n2)cc1	.	.	.	.	.	.	/	/	/
CC(C)Oc1ccc(CNC(=O)c2ccc3c(c2)N(C)CCS3)cc1	.	.	.	.	.	.	.	.	.
COc1cccc(NC(=O)CN(C)C(=O)CCNC(=O)c2ccccc2OC)c1	/	.	/	/	/	/	/	/	/
O=C(Nc1nnc(-c2ccncc2)o1)c1ccccc1	.	.	.	.	.	.	/	/	/
CCOc1ccc(CN(C)C(=O)CNC(=O)c2cc(OC)c(OC)c(OC)c2)cc1	.	.	.	.	.	.	/	/	/
Cc1ccc(SCCCn2cnc3ccccc3c2=O)cc1	.	.	.	.	.	.	.	.	.
O=C(CN(Cc1ccc(F)cc1)C(=O)CNS(=O)(=O)c1ccccc1)NCc1ccco1	.	.	.	.	.	.	/	/	/
CCOC(=O)c1c(NC(=O)CSc2c[nH]c3ccccc23)sc2c1CCC2	.	.	.	.	.	.	.	.	.
CCN1CCN(c2ccc(S(=O)(=O)N3CCOCC3)cc2NC(=O)COc2ccc(F)cc2Cl)CC1	.	.	.	.	.	.	/	/	/
COc1ccc(CCNC(=O)c2cccc(C(=O)NCCc3ccc(OC)cc3)n2)cc1	.	.	.	.	.	.	/	/	/
COc1ccc(-c2[nH]ncc2/C=C(/C#N)C(=O)NC2CCCCCC2)cc1	.	.	.	.	.	.	.	.	.
CN1c2ccccc2C2(C)CCCC3=Cc4cccc([N+](=O)[O-])c4OC312 (centres undefined)	-10	.	.	.	.	.	57%	.	35%
COc1ccc(/C=C2/C(=O)N(c3ccccc3)N=C2C)cc1	.	.	.	.	.	.	/	/	/
Cc1cc(C(=O)N2CCCC(N3CCN(c4ccccc4C)CC3)C2)nc(C)n1 (centres undefined)	.	.	.	.	.	.	/	/	/
Cc1ccc(C(=O)Nc2cccc(S(=O)(=O)N3CCCCC3)c2)cc1S(=O)(=O)N1CCOCC1	/	.	/	/	/	/	/	/	/
